{"data": "Measured values collected from several papers", "target": "Procathepsin L (CTSL, Homo sapiens, UniProt P07711)", "effect on": "enzyme activity", "action": "inhibitor", "note": "Each line is one published result; the experiments were not run side by side."}
{"SMILES": "CC(C)(C)OC(=O)Nc1cccn([C@@H](CC2CC2)C(=O)N[C@@H](C[C@@H]2CCNC2=O)C(=O)C(=O)NCc2ccccc2)c1=O", "quantity": "IC50", "result": "291 nM"}
{"SMILES": "COc1cc(Nc2ncc(F)c(Nc3ccc4c(n3)NC(=O)C(C)(C)O4)n2)cc(OC)c1OC", "quantity": "IC50", "result": "6310 nM"}
{"SMILES": "CC(C)C[C@H](NC(=O)[C@H]1O[C@@H]1C(=O)O)C(=O)NCCCCN=C(N)N", "quantity": "IC50", "result": "33 nM"}
{"SMILES": "CN(C(=O)[C@H](Cc1ccccc1)NC(=O)[C@@H](NC(=O)OCc1ccccc1)C(C)(C)C)N(C#N)CCC(N)=O", "quantity": "Ki", "result": "52.9 nM"}
{"SMILES": "CC[C@H]1NC(=O)[C@@H]2CSC(=N2)[C@@H](Cc2ccccc2)N(C)C(=O)[C@@H]2CCCN2C(=O)[C@H](C(C)C)N(C)C(=O)[C@H](Cc2ccccc2)OC(=O)[C@H](C)[C@@H](C)NC(=O)[C@@H]([C@@H](C)O)NC(=O)[C@@H](CC(C)C)N(C)C(=O)[C@@H]2CSC1=N2", "quantity": "IC50", "result": "14000 nM"}
{"SMILES": "O=C(Cn1nnc2ccccc21)Nc1ccccc1N1CCc2sccc2C1", "assay": "FRET", "quantity": "IC50", "result": "9960 nM"}
{"SMILES": "COc1cccc2[nH]c(C(=O)N[C@@H](CC(C)C)C(=O)N[C@@H](C[C@@H]3CCNC3=O)C(=O)CO)cc12", "quantity": "IC50", "result": "146 nM"}
{"SMILES": "CC[C@H](NC(=O)OCc1ccccc1)C(=O)N[C@H](C(=O)N[C@@H](CC(C)C)C(=O)N(C)N(C#N)CCC(N)=O)C(C)(C)C", "quantity": "Ki", "result": "22.2 nM"}
{"SMILES": "COC(=O)c1c(C)[nH]c(C(=O)COn2nnc3ccc(S(=O)(=O)N(C)C)cc32)c1C", "assay": "FRET", "quantity": "IC50", "result": "> 100000 nM"}
